Results as given in ChEMBL document CHEMBL2169772, “Discovery of (2S)-1-[4-(2-{6-amino-8-[(6-bromo-1,3-benzodioxol-5-yl)sulfanyl]-9H-purin-9-yl}ethyl)piperidin-1-yl]-2-hydroxypropan-1-one (MPC-3100), a purine-based Hsp90 inhibitor” (J Med Chem, 2012).
pIC50: −log10 of the molar value. Calls of active or inactive are those of the source. The rule behind the calls is not given here.

Legend:
Mus musculus [1] = assay: Inhibition of HSP90 in human NCI-N87 cells xenografted nude mouse tumor assessed as induction of HSP70 mRNA expression at 50 to 200 mg/kg, po qd for 22 days; type: functional, organism-based
Mus musculus [2] = assay: Hepatic clearance in Swiss nude mouse at 2.5 mg/kg, iv by LC-ESI-MS/MS method; type: ADME, organism-based, Liver; set-up: dose 2.5 mg/kg, route intravenous; details: in vivo
Method in brief: (§1)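 Intravenous dose in mice, vehicle DMA/PEG300/EtOH/H2O 3/40/12/45. Sampling at 5, 15, 30, 60, 120, 240, 480 and 720 min, three or five animals per time point. Cardiac-puncture EDTA plasma. Acetonitrile protein precipitation with internal standard, then LC-ESI-MS/MS (10–10 000 ng/mL curve). Parameters by noncompartmental fit.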

BT-474 = assay: Cytotoxicity against human BT474 cells assessed as inhibition of tumor growth incubated for 72 hrs by luminometry; type: functional, cell-based; details: BT-474, 72 h
Method in brief: (§2)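 Cells seeded at 5000 per well in DMEM with 10% serum and left overnight. Compound added from DMSO dilutions (0.4% DMSO final) for 72 h. After 5 min at room temperature, ATPLite two-step lysis and substrate added, 5 min incubation, then luminescence read. Values are the mean of at least two experiments.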

Mus musculus [3] = assay: Inhibition of HSP90 in human NCI-N87 cells xenografted nude mouse liver assessed as induction of HSP70 mRNA expression at 50 to 200 mg/kg, po qd for 22 days; type: functional, organism-based
[4] = Half life in Swiss nude mouse at 2.5 mg/kg, iv by LC-ESI-MS/MS method; type: ADME, organism-based; set-up: dose 2.5 mg/kg, route intravenous; details: in vivo; method in brief: as §1
DU-145 = assay: Cytotoxicity against human DU145 cells assessed as inhibition of tumor growth incubated for 72 hrs by luminometry; type: functional, cell-based; details: DU-145, 72 h; method in brief: as §2
Heat shock protein HSP90 = Heat shock protein HSP90 (Homo sapiens, UniProt P07900+P08238); assay: Inhibition of human HSP90 in DU145 cells assessed as degradation of Her2 incubated for 24 hrs by Western blot method; type: cell-based
Method in brief: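 Cells exposed to a range of concentrations for 24 h. Lysates analyzed by Western blot with Her2-, Hsp70- and Akt-specific antibodies.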

[5] = Oral bioavailability in Swiss nude mouse at 10 mg/kg by LC-ESI-MS/MS method; type: ADME, organism-based; details: in vivo
Method in brief: (§3)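 Mice dosed by oral gavage, vehicle DMA/PEG300/EtOH/H2O (3/40/12/45, v/v/v/v). Blood drawn by cardiac puncture into EDTA plasma. Three or five animals per time point. Plasma precipitated with acetonitrile plus internal standard. Quantified by LC-ESI-MS/MS against a 10–10 000 ng/mL standard curve with QC samples. Noncompartmental analysis.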

[6] = Permeability of the compound after 30 mins by PAMPA; type: ADME; details: read-out: permeability
Method in brief: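 Double-sink PAMPA with donor solutions at pH 5.0, 6.2 and 7.4. Filter coated with phospholipid in dodecane. Sandwich incubated 30 min at 37 °C with stirring equivalent to a 40 μm aqueous boundary layer. Permeability calculated from UV spectra at 250–490 nm. Verapamil run as positive control.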

NCI-H69 = assay: Cytotoxicity against human NCI-H69 cells assessed as inhibition of tumor growth incubated for 72 hrs by luminometry; type: functional, cell-based; details: NCI-H69, 72 h; method in brief: as §2
Mus musculus [7] = assay: Toxicity in nude mouse xenografted with human NCI-N87 cells assessed as effect on body weight at 50 mg/kg, po qd for 22 days measured twice a week; type: organism-based; set-up: dose 50 mg/kg, route oral; details: in vivo, 528 h
Method in brief: (§4)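 Female nude mice (Crl:NU-Fox1nu) implanted subcutaneously in the right flank with 5 million NCI-N87 cells. At median tumor volume of roughly >100 mm3, randomized to 5 cohorts of 10. Dosed orally once daily for 22 days with vehicle (40% w/w Captisol) or 50, 75, 125 or 200 mg/kg. Tumor size and body weight measured at least twice weekly.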

[8] = AUC in Swiss nude mouse at 2.5 mg/kg, iv by LC-ESI-MS/MS method; type: ADME, organism-based; set-up: dose 2.5 mg/kg, route intravenous; details: plasma; method in brief: as §1
LNCaP = assay: Cytotoxicity against human LNCAP cells assessed as inhibition of tumor growth incubated for 72 hrs by luminometry; type: functional, cell-based; method in brief: as §2
[9] = Volume of distribution in Swiss nude mouse at 2.5 mg/kg, iv by LC-ESI-MS/MS method; type: ADME, organism-based; set-up: dose 2.5 mg/kg, route intravenous; details: in vivo; method in brief: as §1
[10] = Oral bioavailability in Swiss nude mouse at 100 mg/kg administered using captisol and phosphate buffer system formulation by LC-ESI-MS/MS method; details: in vivo
[11] = AUC in Swiss nude mouse at 10 mg/kg, po by LC-ESI-MS/MS method; type: ADME, organism-based; set-up: dose 10 mg/kg, route oral; details: plasma; method in brief: as §3
Mus musculus [12] = assay: Inhibition of HSP90 in mouse liver assessed as induction of HSP70 mRNA expression at 100 mg/kg, po after 6 hrs relative to control; type: functional
NCI-N87 = assay: Antitumor activity against human NCI-N87 cells xenografted in po dosed nude mouse assessed as tumor growth inhibition administered as qd for 22 days measured twice a week; type: functional, organism-based; method in brief: as §4

C[C@H](O)C(=O)N1CCC(CCn2c(Sc3cc4c(cc3Br)OCO4)nc3c(N)ncnc32)CC1
inhibition (Mus musculus [1]): Active | CLH (Mus musculus [2]): 19.78 mL/min/kg | pIC50 (BT-474): 6.26 | inhibition (Mus musculus [3]): Active | half-life [4]: 1.4 h | pIC50 (DU-145): 6.28 | inhibition (Heat shock protein HSP90; DU-145): Dose-dependent effect | IC50 (Heat shock protein HSP90; du-145): 100 nM | bioavailability [5]: 38% | Papp at 0.5 h [6]: > 350 ×10⁻⁶ cm/s | pIC50 (NCI-H69): 6.82 | Activity (Mus musculus [7]): Non-toxic | AUC [8]: 2110 ng·h/mL | pIC50 (LNCaP): 6.29 | Vd [9]: 2.44 L/kg | bioavailability [10]: > 50% | AUC [11]: 3210 ng·h/mL | fold change (FC) (Mus musculus [12]): 53 | TGI (NCI-N87): Dose-dependent effect
